Screening results (PubChem BioAssay)
The list is not random: actives were taken first. Their share in the collection is about 3.7%.
KCNK3 block – human KCNK3 channel inhibition, primary screen; CHO-KCNK3 thallium flux, FluxOR fluorescence; stronger effect = lower value; actives 0.84% (n = 340,000); AID 602410; B-score at 10 µM; O14649;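 active means B-score under library mean minus 4 SD, starting fluorescence ratio at most library mean plus 5 SD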;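 further: more negative B-score means stronger inhibition of thallium flux through KCNK3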
Target sequence (O14649 whole entry, looked up): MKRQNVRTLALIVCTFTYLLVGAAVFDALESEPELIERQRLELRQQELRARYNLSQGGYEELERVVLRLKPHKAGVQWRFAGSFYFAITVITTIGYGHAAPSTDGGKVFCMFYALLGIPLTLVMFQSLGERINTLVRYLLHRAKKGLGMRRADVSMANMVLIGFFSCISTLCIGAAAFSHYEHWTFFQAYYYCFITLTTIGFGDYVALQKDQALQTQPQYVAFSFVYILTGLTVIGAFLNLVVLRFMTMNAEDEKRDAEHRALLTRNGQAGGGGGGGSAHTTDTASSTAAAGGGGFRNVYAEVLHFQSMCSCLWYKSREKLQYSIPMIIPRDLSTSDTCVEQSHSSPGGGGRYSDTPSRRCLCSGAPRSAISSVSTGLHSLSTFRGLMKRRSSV
KCNK9 inh – inhibitors of human KCNK9 two-pore domain potassium channel; Q9NPC2; HEK293 KCNK9, FluxOR thallium flux fluorescence; stronger effect = lower value; B-score at 10 µM; actives 1.2% (n = 310,000); AID 488922;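 active means ratio B-score over 3 SD below the library mean, with starting fluorescence within 5 SD of its mean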;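 further: negative B-score means less thallium flux so channel inhibition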
KCNQ1 act – potentiators or activators of human KCNQ1 potassium channel; P51787; actives 0.35% (n = 310,000); CHO-K1 KCNQ1, thallium flux FluxOR fluorescence; stronger effect = higher value; B-score at 10 µM; AID 2648;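 active means fluorescence ratio B-score, a plate-corrected score, at least three library SD, with initial intensity B-score within 5 SD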
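Schedule – 37 °C overnight plating, 90-min dark dye load, 20-min compound pretreatment · System – stable KCNQ1 CHO-K1 line · Probe or stimulus – thallium- and potassium-containing depolarizing buffer · Measured by – kinetic FluxOR fluorescence, 10 s baseline plus 110 s post-stimulus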
KCNQ1 block – blocks the human KCNQ1 potassium channel; AID 2642; CHO-K1 KCNQ1, FluxOR thallium flux fluorescence; stronger effect = higher value; actives 1.3% (n = 310,000); P51787; B-score at 10 µM;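 active means compounds whose thallium flux B-score, printed positive for inhibition, exceeds three library SD while starting fluorescence stays within three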;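 further: channel opened by potassium depolarization with thallium stimulus after 20 min compound exposure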
hERG protect – hERG (human) protection from proarrhythmic block; Q12809; CHO-hERG, FluxOR thallium flux, dofetilide IC70 present; activation (rescue from dofetilide block), less the hit threshold, % at 10 µM; actives 0.51% (n = 310,000); AID 1511;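 active means activation above the mean of controls blocked by dofetilide plus 5 SD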;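 further: thallium influx through hERG after potassium depolarization seen as dye fluorescence rise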
Kir21 inh – Kir2.1 (mouse) channel inhibition; P35561; HEK293-Kir2.1, FluxOR thallium flux fluorescence; stronger effect = lower value; B-score at 10 µM; actives 0.85% (n = 310,000); AID 1672;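 active means fluorescence ratio B-score at or below minus 3 SD of library scores, with starting-brightness B-score within 2 SD, cut at about -4.2 in these data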;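 further: channel flux triggered by added potassium and thallium sulfate stimulus; B-score of peak minus minimum fluorescence over baseline after thallium stimulus; more negative B-score means stronger Kir2.1 block with less thallium influx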
KCNK3 confirm – human KCNK3 channel inhibition, confirmation assay. ratio percent of control, % at 10 µM. CHO-KCNK3 thallium flux, FluxOR fluorescence; 0% buffer, 100% carvedilol maximal block. shares compounds with KCNK3 block. AID 651638. actives 99% (n = 2,400);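 active means ratio percent of control, averaged over triplicates, above buffer control mean plus 5 SD, cut at about 64% in these data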;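 further: ratio is the fluorescence rise from min to max over baseline after thallium stimulus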
KCNK3 noninduced – KCNK3 inhibitor counter-screen hit in non-induced cells | shares compounds with KCNK3 block | non-induced KCNK3 parental cells, FluxOR thallium flux; stronger effect = lower value | thallium flux ratio (lower = more inhibition) at 10 µM | actives 40% (n = 2,400) | AID 651747;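 active means thallium flux ratio, averaged over three wells, more than 5 SD below the buffer control mean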;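 further: host cells are CHO cells without KCNK3 induction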
Large screens that a line does not name were inactive (follow-up assays come after a bar, where shown).

CC1(C)Cc2c(cnn2-c2cccc(F)c2)C(NC(=O)c2ccc(=O)[nH]n2)C1 (stereo not drawn)	none
CCOC(=O)C1=C(C)N=c2s/c(=C/c3cccc([N+](=O)[O-])c3O)c(=O)n2C1c1ccccc1 (stereo not drawn)	KCNK3 block -12, KCNQ1 block 13 | KCNK3 confirm 124 | KCNK3 noninduced 0.1
O=C(OCC(=O)N1CCOCC1)c1ccc(Br)cc1	none
C=CCOC(=O)C1=C(C)NC(=O)NC1c1cn(-c2ccccc2)nc1-c1cccs1 (stereo not drawn)	KCNK3 block -9.2 | KCNK3 confirm 120 | KCNK3 noninduced 0.15
N#CC1=C(N)Oc2cc(O)c(Cl)cc2C1c1cccnc1 (stereo not drawn)	none
Cc1ccc(-c2nc3ccccc3o2)cc1NC(=O)c1ccc2c(c1)OCO2	none
COc1ccc(OC)c(NC(=S)N2c3ccccc3CC2C)c1 (stereo not drawn)	KCNK3 block -9.1 | KCNK3 confirm 105 | KCNK3 noninduced inactive
COc1cccc(-c2nc(CS(=O)(=O)CC(=O)NC3CCC(C)CC3)c(C)o2)c1 (stereo not drawn)	KCNK3 block -10 | KCNK3 confirm inactive | KCNK3 noninduced inactive
Cc1ccc(-c2cc(C(=O)N3CCCCC3)c3ccccc3n2)cc1C	KCNK3 block -8.9 | KCNK3 confirm 85 | KCNK3 noninduced 0.15
Cc1c(Br)c(O)c(Br)c2sc(=O)oc12	none (no result: KCNK9 inh, KCNQ1 act, KCNQ1 block, hERG protect, Kir21 inh)
CCCNC(=O)CSc1nc2ccccc2c(=O)n1CCC	KCNK3 block -8.84 | KCNK3 confirm 85.7 | KCNK3 noninduced inactive
Cn1c(SCC(=O)NCc2ccccc2)ncc(C(=O)Nc2ccccc2)c1=O	none
CCN1CCSc2ccc(C(=O)NCc3ccccc3Br)cc21	KCNK3 block -9.7 | KCNK3 confirm 104 | KCNK3 noninduced 0.15
NC(=S)N=Nc1c(O)n(CCCl)c2ccccc12	none
CCC(C(=O)NCCC1=CCCCC1)n1nc(C)c2c(C)n(-c3ccccc3)nc2c1=O (stereo not drawn)	KCNK3 block -8.8 | KCNK3 confirm 89.3 | KCNK3 noninduced inactive
NC(N)=N/N=C/c1ccc(OCc2ccc(Cl)cc2)cc1	KCNK3 block -10, KCNQ1 block 7, Kir21 inh -9.8 | KCNK3 confirm 70 | KCNK3 noninduced inactive
Cc1ccc(OC(=O)c2cccc(S(=O)(=O)N3CCCC3)c2)c(-n2nc3ccccc3n2)c1	KCNK3 block -9.3 | KCNK3 confirm 110.0 | KCNK3 noninduced inactive
COc1ccc(OC)c(NC(=O)CN2C(=O)COc3ccc(S(=O)(=O)N4CCCC4)cc32)c1	KCNK3 block -10 | KCNK3 confirm 95.7 | KCNK3 noninduced inactive
CC1Sc2ccc(S(=O)(=O)N(C)Cc3ccccc3)cc2NC1=O (stereo not drawn)	KCNK3 block -10.3 | KCNK3 confirm 93.3 | KCNK3 noninduced inactive
CCSC(C)CC1C/C(=N/O)c2c(CC)noc2C1 (stereo not drawn)	none
Oc1ccc(/C=C/c2ccc3cccc(O)c3n2)cc1Br	KCNK3 block -11 | KCNK3 confirm 135 | KCNK3 noninduced 0.12
CCc1ccc2[nH]c(=O)c(CN(Cc3ccc4c(c3)OCO4)Cc3nnnn3C3CCCC3)cc2c1	KCNK3 block -8.7 | KCNK3 confirm 128 | KCNK3 noninduced 0.13
O=[N+]([O-])c1ccc(-c2ccc(/C=N/Nc3nc(N4CCCC4)nc(N4CCCC4)n3)o2)cc1	KCNK3 block -9.8, KCNQ1 block 7 | KCNK3 confirm 141 | KCNK3 noninduced 0.11
O=C(OCc1nc(-c2ccccc2)oc1COC(=O)c1ccco1)c1ccco1	KCNK3 block -9.08 | KCNK3 confirm 101.7 | KCNK3 noninduced inactive
COc1ccc(OCC(=O)Nc2c3c(nn2-c2ccc(OC)cc2)CS(=O)(=O)C3)cc1	none
Cc1cccc(C)c1OCc1cc(C(=O)N2CCCC2c2nonc2C)no1 (stereo not drawn)	KCNK3 block -9.4 | KCNK3 confirm 108 | KCNK3 noninduced inactive
COC(=O)c1cc(-c2ccc(S(=O)(=O)N3CCCC3)cc2)c(C(F)(F)F)s1	none
COc1cccc(-c2csc(NC3OC(=O)c4c3ccc(OC)c4OC)n2)c1 (stereo not drawn)	none
N#Cc1cccc(C(c2nnnn2C2CCCC2)N2CCCCCC2)c1 (stereo not drawn)	KCNK3 block -14.9, KCNK9 inh -7.17 | KCNK3 confirm 93.3 | KCNK3 noninduced inactive
O=C(NC1CC1)c1cccc(NC(=O)c2cn3ccccc3n2)c1	KCNK3 block -12 (no result: KCNK9 inh, KCNQ1 act, KCNQ1 block, hERG protect, Kir21 inh) | KCNK3 confirm 60 | KCNK3 noninduced inactive
O=C(Nc1cccc(-c2nnc(-c3ccccc3)o2)c1)C1CC1	KCNK3 block -9.84 | KCNK3 confirm 112.3 | KCNK3 noninduced inactive
CC(C)(C)c1cc(C(=O)NNc2cc(C(F)(F)F)ccc2Cl)n(Cc2ccccc2)n1	KCNK3 block -18.5, KCNQ1 block 8 | KCNK3 confirm 139.0 | KCNK3 noninduced 0.131
COc1ccc(O)c(C(=O)c2cnn(-c3ccc(Cl)cc3)c2)c1	KCNK3 block -12 | KCNK3 confirm 92 | KCNK3 noninduced inactive
O=C(Nc1ccccc1C(F)(F)F)NC1(C(=O)N2CCOCC2)CCCCC1	none (no result: KCNK9 inh, KCNQ1 act, KCNQ1 block, hERG protect, Kir21 inh)
Cc1ccc(S(=O)(=O)N(C)c2ccc(OCc3cccc(C)c3)cc2)cc1	KCNK3 block -9.3 | KCNK3 confirm 108 | KCNK3 noninduced 0.15
O=C(/C=C/c1ccc(O)c(O)c1)OCCc1ccccc1	KCNK3 block -12.3 | KCNK3 confirm 84.0 | KCNK3 noninduced 0.141
CCN(C(=O)COc1ccc2ccc(=O)oc2c1)C1CCCCC1	none (no result: KCNK9 inh, KCNQ1 act, KCNQ1 block, hERG protect, Kir21 inh)
O=[N+]([O-])c1ccc(O)c(C2CCCCC2)c1	KCNK3 block -11 (no result: KCNK9 inh, KCNQ1 act, KCNQ1 block, hERG protect, Kir21 inh) | KCNK3 confirm 127 | KCNK3 noninduced 0.14
CCOC(=O)c1c(NC(=O)c2cccs2)sc(C)c1CC	KCNK3 block -9.8, KCNK9 inh -7.5 | KCNK3 confirm 119 | KCNK3 noninduced inactive
CC(=O)c1ccc(NC(=O)C(C)N(C)CC(=O)Nc2ccc(Cl)cc2)cc1 (stereo not drawn)	none
CC(NC(=O)Nc1ccc(Cl)cc1)C1CCCO1 (stereo not drawn)	none
COCCOc1nc2c(c(=O)n(C)c(=O)n2C)n1Cc1cccc(OC)c1	KCNK3 block -11 | KCNK3 confirm 66 | KCNK3 noninduced inactive
